{"source": "PubChem BioAssay AID624401", "about": "(The Scripps Research Institute Molecular Screening Center, 2012)", "molecular_target": "Aryl hydrocarbon receptor (Homo sapiens) (UniProt P35869)", "sequence (P35869 whole entry, looked up)": "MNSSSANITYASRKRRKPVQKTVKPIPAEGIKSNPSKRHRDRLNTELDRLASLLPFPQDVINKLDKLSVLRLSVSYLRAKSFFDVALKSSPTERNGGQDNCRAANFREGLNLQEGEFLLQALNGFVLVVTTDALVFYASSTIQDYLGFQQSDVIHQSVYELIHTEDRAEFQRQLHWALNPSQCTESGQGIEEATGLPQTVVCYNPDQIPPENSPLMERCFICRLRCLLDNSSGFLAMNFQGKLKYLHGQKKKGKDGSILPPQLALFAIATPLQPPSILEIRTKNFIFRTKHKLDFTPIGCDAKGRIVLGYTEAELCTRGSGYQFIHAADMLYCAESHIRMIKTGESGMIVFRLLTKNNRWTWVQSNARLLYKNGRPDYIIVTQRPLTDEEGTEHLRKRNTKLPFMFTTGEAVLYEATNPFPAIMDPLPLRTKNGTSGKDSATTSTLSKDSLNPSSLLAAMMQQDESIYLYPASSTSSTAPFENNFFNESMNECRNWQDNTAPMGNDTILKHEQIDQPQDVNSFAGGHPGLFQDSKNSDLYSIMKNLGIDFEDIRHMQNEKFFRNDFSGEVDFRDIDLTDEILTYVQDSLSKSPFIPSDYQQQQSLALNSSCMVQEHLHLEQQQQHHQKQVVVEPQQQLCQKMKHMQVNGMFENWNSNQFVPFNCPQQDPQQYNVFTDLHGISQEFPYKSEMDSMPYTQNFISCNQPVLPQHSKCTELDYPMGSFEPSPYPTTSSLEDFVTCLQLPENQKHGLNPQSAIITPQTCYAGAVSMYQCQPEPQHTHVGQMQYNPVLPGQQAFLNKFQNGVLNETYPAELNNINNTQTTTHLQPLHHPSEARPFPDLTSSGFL", "assay": "AhR reporter activation, late-stage follow-up, counter-screen for AHR activator project, luminescence, HG2L7.5c1 cells, set 2 (AID 624401)", "conditions": "HG2L7.5c1 HepG2 DRE-luciferase reporter, 24 h; for activation: at 10 µM, stronger effect = higher value", "how_it_was_run": "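Assay system: HepG2-derived HG2L7.5c1 AHR luciferase reporter cells. Probe or stimulus: reporter construct with MMTV promoter plus 20 murine CYP1A1 DREs. Times: 24 h compound exposure, 37 °C. Measured by: lysate luminescence. Read-out basis: % of maximal TCDD response, Hill-fit EC50. Controls: maximal TCDD induction as high control. Replicates: triplicate wells per compound.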", "note": "pEC50: −log10 of the molar value. The source made the active and inactive calls.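 Rule for the calls: active = activation of 20% or more; inactive = activation below 20%, including negative responses.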"}
{"smiles": "CCOC(=O)c1c(C)nn(-c2cc(Cl)ccc2Cl)c1C", "values": [{"measurement": "activation", "result": "inactive"}]}
{"smiles": "Cc1cccc(NC(=O)c2cc(-c3ccc(C)cc3O)n[nH]2)c1", "values": [{"measurement": "activation", "result": "inactive"}]}
{"smiles": "CCOc1ccccc1NC(=O)c1ccc(C(=O)Nc2ccccc2OCC)nc1", "values": [{"measurement": "activation", "result": 48.4, "unit": "%"}]}
{"smiles": "Cc1ccc(NC(=O)c2ccc(C(=O)Nc3ccc(C)cc3C)nc2)c(C)c1", "values": [{"measurement": "activation", "result": "inactive"}]}
{"smiles": "Cc1ccc(-c2cc(-c3ccc(F)cc3)n[nH]2)c(O)c1", "values": [{"measurement": "pEC50", "result": 6.60}]}
{"smiles": "Nc1nc(Cl)cc(Nc2ccc(Oc3ccccc3)cc2)n1", "values": [{"measurement": "activation", "result": 25.2, "unit": "%"}]}
{"smiles": "Cc1ccc(-c2cc(-c3ccc(Cl)cc3)n[nH]2)c(O)c1", "values": [{"measurement": "pEC50", "result": 5.40}]}
{"smiles": "Nc1nc(Cl)cc(Nc2ccccc2F)n1", "values": [{"measurement": "activation", "result": "inactive"}]}
{"smiles": "Cc1ccc(-c2cc(-c3cccc(F)c3)n[nH]2)c(O)c1", "values": [{"measurement": "pEC50", "result": 6.19}]}
{"smiles": "CN(Cc1cc(-c2cccs2)n[nH]1)Cc1coc2ccccc2c1=O", "values": [{"measurement": "activation", "result": "inactive"}]}
{"smiles": "Cc1ccc(O)c(-c2cc(-c3ccccc3Cl)[nH]n2)c1", "values": [{"measurement": "activation", "result": 32, "unit": "%"}]}
{"smiles": "Cc1cc(Nc2ccc(F)cc2)nc(N)n1", "values": [{"measurement": "activation", "result": "inactive"}]}
{"smiles": "COc1ccc(NC(=O)c2ccc(C(=O)Nc3ccc(OC)cc3OC)nc2)c(OC)c1", "values": [{"measurement": "activation", "result": "inactive"}]}
{"smiles": "COc1ccc(Nc2cc(Cl)nc(N)n2)cc1OC", "values": [{"measurement": "activation", "result": "inactive"}]}
{"smiles": "COc1ccc(Cl)cc1NC(=O)c1ccc(C(=O)Nc2cc(Cl)ccc2OC)nc1", "values": [{"measurement": "activation", "result": "inactive"}]}
{"smiles": "COc1ccc(Nc2cc(Cl)nc(N)n2)cc1", "values": [{"measurement": "activation", "result": "inactive"}]}
{"smiles": "Cc1cccc(C)c1NC(=O)c1ccc(C(=O)Nc2c(C)cccc2C)nc1", "values": [{"measurement": "activation", "result": "inactive"}]}
{"smiles": "Cc1ccnc(NC(=O)CSc2nc3ccccc3s2)c1", "values": [{"measurement": "activation", "result": "inactive"}]}
{"smiles": "O=C(CSc1nc(-c2ccc(F)cc2)cs1)Nc1ccccn1", "values": [{"measurement": "activation", "result": "inactive"}]}
{"smiles": "Cc1csc(SCC(=O)Nc2ccccn2)n1", "values": [{"measurement": "activation", "result": "inactive"}]}
{"smiles": "Cc1cc(Br)cc(C)c1Nc1ccnc(Nc2ccc(C#N)cc2)n1", "values": [{"measurement": "activation", "result": "inactive"}]}
{"smiles": "O=C(CSc1nc2ccccc2s1)Nc1ccccn1", "values": [{"measurement": "activation", "result": 18.9, "unit": "%"}]}
{"smiles": "O=C(CSc1nc2ccccc2s1)Nc1ccc(Cl)cn1", "values": [{"measurement": "activation", "result": "inactive"}]}
{"smiles": "COc1ccc(O)c(-c2cc(-c3cccs3)[nH]n2)c1", "values": [{"measurement": "activation", "result": "inactive"}]}
{"smiles": "COc1ccc(-c2cc(-c3ccc(C)cc3O)[nH]n2)cc1", "values": [{"measurement": "activation", "result": 15.6, "unit": "%"}]}
